≈ marks a conversion by molar mass, not a printed value. Calls of active or inactive are those of the source. No cut-off for these calls is given here.
What was measured:
[1] = target: DNA topoisomerase 2-alpha (Homo sapiens) (UniProt P11388); assay: Inhibition of human topoisomerase 2alpha-mediated kinetoplast DNA decatenation at 100 uM
Procedure, shortened: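 Incubation was 60 min at 37 °C, then SDS stop and proteinase K (55 °C, 30 min). Samples ran on 1% agarose containing ethidium bromide. Activity was scored as the ratio of nicked plus supercoiled minicircles to kDNA.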

[2] = target: DNA topoisomerase 2-alpha (Homo sapiens) (UniProt P11388); assay: Inhibition of human topoisomerase 2alpha-mediated relaxation of double-stranded pRYG DNA at 100 uM by agarose gel electrophoresis
Procedure, shortened: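 Purified human topoisomerase IIα (3 units) was added last. Incubation was 37 °C for 60 min, quenched with 1% SDS/25 mM EDTA, then proteinase K. Products ran on 1% agarose in TBE without ethidium bromide and were stained afterward.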

Nucleic Acid = assay: Induction of DNA intercalation in pRYG DNA at 100 uM by agarose gel electrophoresis; format: nucleic-acid assay
[3] = target: T1, Type II restriction enzyme XhoI (Xanthomonas vasicola) (UniProt Q9KVZ7); assay: Inhibition of Xanthomonas vasicola XhoI assessed as pBSKS cleavage at 100 uM by endonuclease assay
T1 sequence (whole entry): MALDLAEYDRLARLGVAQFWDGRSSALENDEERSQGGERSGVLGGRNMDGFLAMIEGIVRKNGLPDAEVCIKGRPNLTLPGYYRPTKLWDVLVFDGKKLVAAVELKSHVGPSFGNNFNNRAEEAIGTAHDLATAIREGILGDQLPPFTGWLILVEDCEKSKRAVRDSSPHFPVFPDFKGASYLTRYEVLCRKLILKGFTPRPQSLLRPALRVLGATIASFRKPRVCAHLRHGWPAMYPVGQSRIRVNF
Procedure, shortened: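 Plasmid pBluescript with 1 unit XhoI in place of topoisomerase, using the relaxation protocol: 0.5 mM ATP, Tris-HCl/KCl/NaCl/EDTA/MgCl2/glycerol buffer pH 8.0, 1% DMSO, 37 °C for 60 min. The reaction was quenched with SDS/EDTA and treated with proteinase K. Products were resolved on 1% agarose in TBE.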

Saccharomyces cerevisiae = assay: Growth inhibition of Saccharomyces cerevisiae BY4741 after 24 hrs; format: functional; details: for MIC50: BY4741, 24 h
Procedure, shortened: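 BY4741 grown overnight at 30 °C in YPD and taken at log phase (~0.6 OD660/ml), then diluted into fresh YPD at 0.01 OD660/ml. Compounds were given in 1% DMSO at twofold steps from 1 to 128. Growth at 30 °C for 24 h was read as OD660 and normalised to a DMSO-only control. MIC50 (50% growth inhibition) was derived from relative growth versus log10 concentration.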

Chain of DNA topoisomerase 2-alpha (Homo sapiens) (P11388 whole entry): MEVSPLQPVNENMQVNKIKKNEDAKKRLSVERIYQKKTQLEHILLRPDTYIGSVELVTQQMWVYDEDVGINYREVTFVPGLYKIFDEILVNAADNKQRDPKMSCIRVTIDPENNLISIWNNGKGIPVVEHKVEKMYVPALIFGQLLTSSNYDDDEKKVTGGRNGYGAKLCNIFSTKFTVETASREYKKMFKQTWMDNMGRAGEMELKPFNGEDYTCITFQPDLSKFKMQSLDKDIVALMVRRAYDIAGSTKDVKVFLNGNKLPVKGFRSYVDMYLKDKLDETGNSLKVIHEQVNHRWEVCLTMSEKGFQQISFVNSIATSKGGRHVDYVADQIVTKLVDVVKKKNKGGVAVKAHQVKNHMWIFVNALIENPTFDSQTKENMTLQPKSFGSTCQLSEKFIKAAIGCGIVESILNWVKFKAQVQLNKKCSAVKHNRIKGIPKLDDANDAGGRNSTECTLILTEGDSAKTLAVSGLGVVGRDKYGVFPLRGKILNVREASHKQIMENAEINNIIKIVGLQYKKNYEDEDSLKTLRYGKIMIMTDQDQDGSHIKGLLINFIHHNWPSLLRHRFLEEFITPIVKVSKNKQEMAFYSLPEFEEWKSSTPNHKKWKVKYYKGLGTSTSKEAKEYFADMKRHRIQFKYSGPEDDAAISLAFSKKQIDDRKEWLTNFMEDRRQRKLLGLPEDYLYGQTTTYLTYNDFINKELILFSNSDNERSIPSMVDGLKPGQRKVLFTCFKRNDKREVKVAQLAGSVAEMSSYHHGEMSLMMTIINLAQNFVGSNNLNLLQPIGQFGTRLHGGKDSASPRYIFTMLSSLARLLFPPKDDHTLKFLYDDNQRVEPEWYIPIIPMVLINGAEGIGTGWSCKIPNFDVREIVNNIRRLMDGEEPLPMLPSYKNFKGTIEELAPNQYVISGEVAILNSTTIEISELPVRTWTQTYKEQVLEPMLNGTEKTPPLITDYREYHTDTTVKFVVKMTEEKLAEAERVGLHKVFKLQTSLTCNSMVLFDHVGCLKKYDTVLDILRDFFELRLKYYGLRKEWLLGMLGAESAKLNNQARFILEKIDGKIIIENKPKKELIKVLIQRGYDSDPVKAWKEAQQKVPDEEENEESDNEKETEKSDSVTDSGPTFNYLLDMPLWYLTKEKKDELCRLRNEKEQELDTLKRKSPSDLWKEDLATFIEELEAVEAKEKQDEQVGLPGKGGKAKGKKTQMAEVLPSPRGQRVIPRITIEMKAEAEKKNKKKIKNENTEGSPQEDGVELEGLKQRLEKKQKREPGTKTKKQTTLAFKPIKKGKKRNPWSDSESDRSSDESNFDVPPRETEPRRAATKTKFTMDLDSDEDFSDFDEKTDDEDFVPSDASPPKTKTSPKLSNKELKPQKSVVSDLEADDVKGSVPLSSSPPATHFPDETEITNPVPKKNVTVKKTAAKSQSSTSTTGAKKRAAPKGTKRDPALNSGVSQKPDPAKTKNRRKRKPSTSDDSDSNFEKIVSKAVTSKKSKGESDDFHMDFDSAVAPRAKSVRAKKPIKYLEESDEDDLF

| Structure (SMILES) | inhibition [1] | inhibition [2] | Activity (Nucleic Acid) | inhibition [3] | MIC (Saccharomyces cerevisiae) | MIC50 (Saccharomyces cerevisiae) [µM] |
| --- | --- | --- | --- | --- | --- | --- |
| C[C@H]1CC2=C(C(=O)c3c(O)cc(O)cc3C2=O)[C@H](O)O1 | Active | inactive | inactive | inactive | inactive | – |
| C[C@@H]1CC2=C(C(=O)c3ccccc3C2=O)[C@H](C)O1 | Active | – | inactive | inactive | Active | – |
| Cc1c2ccncc2c(C)c2c1[nH]c1ccccc12 | – | Active | Active | inactive | – | – |
| COc1ccc2c(c1)C(=O)C1=C(C[C@H](CC(=O)O)O[C@@H]1C)C2=O (racemic) | Active | Active | inactive | inactive | Active | – |
| COc1cc(OC)c2c(c1)C(=O)C1=C(CO[C@@H](C)C1)C2=O | Active | Active | inactive | inactive | – | – |
| C[C@H]1CC2=C(C(=O)c3ccccc3C2=O)[C@@H](C)O1 | Active | – | inactive | inactive | Active | – |
| C[C@H]1CC2=C(CO1)C(=O)c1c(O)cc(O)cc1C2=O | Active | Active | inactive | inactive | Active | – |
| C[C@H]1CC2=C(C(=O)c3c(O)cccc3C2=O)[C@@H](C)O1 | Active | – | inactive | inactive | Active | – |
| COc1cc(OC)c2c(c1)C(=O)C1=C(C2=O)[C@@H](C)O[C@@H](C)C1 | Active | – | inactive | inactive | – | – |
| COc1cc(O)c2c(c1)C(=O)C1=C(CO[C@@H](C)C1)C2=O | Active | Active | inactive | inactive | – | – |
| COc1cc([C@@H]2c3cc4c(cc3[C@@H](O[C@@H]3O[C@@H]5CO[C@@H](C)O[C@H]5[C@H](O)[C@H]3O)[C@H]3COC(=O)[C@H]23)OCO4)cc(OC)c1O | – | Active | inactive | inactive | – | – |
| C[C@H]1O[C@@H](CC(=O)O)CC2=C1C(=O)c1ccccc1C2=O | Active | – | inactive | inactive | – | 5 (≈ 1.43 µg/mL) |
| CC(C)Oc1cc(OC(C)C)c2c(c1)C(=O)C1=C(CO[C@@H](C)C1)C2=O | Active | Active | inactive | inactive | – | – |
| COc1cc(O)c2c(c1)C(=O)C1=C(C2=O)[C@@H](C)O[C@@H](C)C1 | Active | inactive | inactive | inactive | – | 5 (≈ 1.44 µg/mL) |
| COc1cccc2c1C(=O)C1=C(C[C@H](C)O[C@@H]1C)C2=O | Active | inactive | inactive | inactive | – | 80 (≈ 21.8 µg/mL) |
| C[C@H]1CC2=C(C(=O)c3ccccc3C2=O)[C@H](O)O1 | Active | – | inactive | inactive | Active | – |

— ChEMBL document CHEMBL1152635, “Pyranonaphthoquinone derivatives of eleutherin, ventiloquinone L, thysanone and nanaomycin A possessing a diverse topoisomerase II inhibition and cytotoxicity spectrum” (2009)
